Source: ChEMBL document CHEMBL1149851, “Pestalotheols A-D, bioactive metabolites from the plant endophytic fungus Pestalotiopsis theae” (J Nat Prod, 2008)
Counter-ions that a name gives are not always drawn. Activity calls are given as the source filed them. The calls are words filed in the database; no cut-off is given here.

Key:
[1] = test system: Human immunodeficiency virus 1; assay: Inhibition of HIV1 LAI replication in C8166 cells after 4 days by ELISA; format: functional, organism-based; conditions: Human immunodeficiency virus 1, LAI, C8166, 96 h
In short: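 C8166 cells were infected with HIV-1 LAI (MOI 0.058) for 1.5 h at 37 °C, PBS-washed, and seeded at 3 × 10⁴/well with or without compounds; indinavir sulfate was the positive control. After 4 days, supernatant was inactivated with 0.5% Triton X-100 and diluted threefold. p24 was measured by capture ELISA (anti-p24 mAb coat, HRP-anti-p24, OPD, A490), and EC₅₀ was derived from p24 level.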

[2] = Cytotoxicity against human C8166 cells after 4 days by MTT method; format: cell-based
In short: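 C8166 cells were seeded at 3 × 10⁴/well with or without a range of test-compound concentrations, in triplicate. They were incubated 4 days at 37 °C in humid 5% CO₂, and viability was read by MTT. CC₅₀ is the concentration reducing viable cells by 50%.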

[3] = Selectivity index, ratio of CC50 for human C8166 cells to EC50 for HIV1 LAI; format: toxicity, cell-based; conditions: read-out: Ratio CC50/EC50
In short: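 Index calculated as CC₅₀/EC₅₀. CC₅₀ came from a 4-day MTT viability assay in C8166 cells run in parallel with a 4-day HIV-1 LAI (MOI 0.058) replication assay in C8166 cells, whose EC₅₀ was read from p24 antigen capture ELISA.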

Staphylococcus aureus = assay: Antibacterial activity against Staphylococcus aureus ATCC 6538 assessed as zone of inhibition at 100 ug/disk after 24 hrs; format: functional, organism-based
In short: (§1)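 Bacteria grown on Mueller-Hinton agar. Paper disks (6 mm) loaded with 100 µg test compound per disk were placed on the seeded agar surface. Plates were incubated at 37 °C for 24 h, then scored for the presence of a zone of inhibition.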

Streptococcus mutans = assay: Antibacterial activity against Streptococcus mutans ATCC 25175 assessed as zone of inhibition at 100 ug/disk after 24 hrs; format: functional, organism-based; in short: as §1
Enterococcus faecalis = assay: Antibacterial activity against Enterococcus faecalis ATCC 19433 assessed as zone of inhibition at 100 ug/disk after 24 hrs; format: functional, organism-based; in short: as §1
Micrococcus luteus = assay: Antibacterial activity against Sarcina lutea CMCC B28001 assessed as zone of inhibition at 100 ug/disk after 24 hrs; format: functional, organism-based; in short: as §1
Geotrichum candidum = assay: Antifungal activity against Geotrichum candidum AS2.498 assessed as zone of inhibition at 100 ug/disk after 48 hrs
Candida albicans = assay: Antifungal activity against Candida albicans ATCC 10231 assessed as zone of inhibition at 100 ug/disk after 48 hrs
Aspergillus fumigatus = assay: Antifungal activity against Aspergillus fumigatus ATCC 10894 assessed as zone of inhibition at 100 ug/disk after 48 hrs

EC50 [1]	SMILES	CC50 at 96 h [2]	selectivity ratio [3]	Activity (Staphylococcus aureus)	Activity (Streptococcus mutans)	Activity (Enterococcus faecalis)	Activity (Micrococcus luteus)	Activity (Geotrichum candidum)	Activity (Candida albicans)	Activity (Aspergillus fumigatus)
16.1 µM	CC(C)=C/C=C1/C[C@@H]2O[C@@H](C(C)(C)O)C[C@@]23O[C@H]3[C@@H]1O [PESTALOTHEOL C]	163 µM	10.1	inactive	inactive	inactive	inactive	inactive	inactive	inactive
0.00818 µM	CC(C)(C)NC(=O)[C@@H]1CN(Cc2cccnc2)CCN1C[C@@H](O)C[C@@H](Cc1ccccc1)C(=O)N[C@H]1c2ccccc2C[C@H]1O [INDINAVIR SULFATE]	–	–	–	–	–	–	–	–	–
–	CC1(C)CC(=O)c2cc3c(cc2O1)C[C@H](C(C)(C)O)O3	–	–	inactive	inactive	inactive	inactive	inactive	inactive	inactive
–	CC1(C)CC(=O)C2=C(O1)[C@H](O)[C@]1(O)C[C@H](C(C)(C)O)O[C@H]1C2	–	–	inactive	inactive	inactive	inactive	inactive	inactive	inactive
–	CC1(C)CC(=O)C2=C(C[C@]3(O)C[C@H](C(C)(C)O)O[C@H]3C2)O1	–	–	inactive	inactive	inactive	inactive	inactive	inactive	inactive
